Most compounds without a hit are left out; they make up all but 4% or so of the library.
XBP1 UPR activ – activators of adaptive XBP1 UPR arm, primary screen, cell-based, CHO-XBP1 luciferase reporter, luminescence, uHTS; activation, % at 20 µM; IRE1-XBP1 UPR activation; percent of tunicamycin response, DMSO as zero; 330,000 compounds, 0.33% hits;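 active = versus positive control, 20 µM dose yields 30% or more activation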;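 also: 100% = tunicamycin at 10 µg/mL and 0% = DMSO only wells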
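Material: IRE1-XBP1 luciferase reporter CHO line / Quantity: one thousand reporter cells per well / Buffer or medium: F12 with 10% serum / Compound: 20 µM single concentration, DMSO 1% / Times: 6 h treatment, 37 °C / Detection: Steady-Glo luciferase glow luminescence, 10 min after reagent addition / Benchmarks: tunicamycin high, DMSO low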
Mdm2-MdmX inh – inhibitors of human Mdm2-MdmX association, primary screen, cell-based, luminescence, split luciferase, SaOS-2, uHTS | AID 485346, 2010 | inhibition, % at 8 µM | 330,000 compounds, 3% hits | SaOS-2 split-luciferase Mdm2/MdmX complementation;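 active = inhibition of at least 50% at 8 µM in the primary screen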
Target sequence (O15151 whole entry, looked up): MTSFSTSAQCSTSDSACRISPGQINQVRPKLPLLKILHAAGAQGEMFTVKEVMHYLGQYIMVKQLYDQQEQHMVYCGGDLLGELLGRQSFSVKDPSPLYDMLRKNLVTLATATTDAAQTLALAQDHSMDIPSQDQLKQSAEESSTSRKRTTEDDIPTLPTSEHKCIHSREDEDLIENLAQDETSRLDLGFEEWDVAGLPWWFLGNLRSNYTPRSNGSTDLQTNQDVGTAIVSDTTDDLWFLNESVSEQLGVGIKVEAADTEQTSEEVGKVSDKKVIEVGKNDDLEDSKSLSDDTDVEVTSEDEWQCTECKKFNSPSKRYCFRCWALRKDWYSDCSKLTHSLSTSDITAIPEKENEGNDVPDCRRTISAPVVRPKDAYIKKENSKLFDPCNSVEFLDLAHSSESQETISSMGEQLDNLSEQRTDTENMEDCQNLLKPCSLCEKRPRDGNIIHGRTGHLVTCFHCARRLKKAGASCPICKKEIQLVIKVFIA
Target sequence (Q00987 whole entry, looked up): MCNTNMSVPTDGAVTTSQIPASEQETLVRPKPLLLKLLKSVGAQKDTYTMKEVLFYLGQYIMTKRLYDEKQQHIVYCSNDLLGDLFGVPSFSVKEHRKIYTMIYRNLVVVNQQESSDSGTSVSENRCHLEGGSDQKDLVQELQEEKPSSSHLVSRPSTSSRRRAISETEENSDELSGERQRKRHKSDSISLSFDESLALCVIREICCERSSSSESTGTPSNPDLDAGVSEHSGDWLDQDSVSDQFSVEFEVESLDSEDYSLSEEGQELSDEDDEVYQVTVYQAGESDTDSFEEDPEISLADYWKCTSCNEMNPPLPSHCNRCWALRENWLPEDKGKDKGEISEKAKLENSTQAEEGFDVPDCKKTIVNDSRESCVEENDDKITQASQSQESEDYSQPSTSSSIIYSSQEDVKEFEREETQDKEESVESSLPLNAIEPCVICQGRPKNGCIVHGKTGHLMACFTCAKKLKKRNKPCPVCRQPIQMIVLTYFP
UPR CHOP act – activators of apoptotic CHOP UPR arm, primary screen, cell-based, CHO-CHOP luciferase reporter, luminescence, uHTS; UPR activation; percent of tunicamycin response over DMSO baseline; activation, % at 10 µM; 330,000 compounds, 0.34% hits; AID 449763, 2010;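 active = at 10 µM dose, activation of 40% or more, normalized to positive control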;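 also: 100% = tunicamycin at 10 µg/mL and 0% = DMSO alone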
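System: CHO-CHOP luciferase reporter cell line | Buffer or medium: F12 medium containing 10% fetal bovine serum | Doses: One dose, 10 µM in 0.5% DMSO | Times: 6 h compound exposure at 37 °C after overnight seeding | Signal: Luciferase luminescence | Read-out: % activation vs tunicamycin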
Granule exo inh – LAMP-1 surface exposure blockers, TALL-104 cells – cell-based, flow cytometry, MLPCN library, primary screen. TALL-104 LAMP-1 surface exposure; cells stimulated with thapsigargin and PMA. inhibition, % at 10 µM. 360,000 compounds, 0.66% hits;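 active = inhibition above about 55%, limit read from the data; inconclusive = no clear call, values can overlap the other calls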
ABHD5-PLIN5 inh – ABHD5-PLIN5 interaction inhibitors, primary screen, cell lysate, split luciferase complementation, luminescence. Perilipin-5 (Homo sapiens) + 1-acylglycerol-3-phosphate O-acyltransferase ABHD5 (Homo …. inhibition, % at 4 µM. Split G. princeps luciferase complementation, 4 h. AID 602281, 2012. 360,000 compounds, 0.78% hits;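 active = inhibition above the mean inhibition across every tested compound plus 3 SD, cut at about 22% in these data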;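 also: 0% = DMSO only wells and the 100% control is not disclosed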
Granule exo CP1 – inhibitors of lytic granule exocytosis, confirmation, TALL-104 cells, flow cytometry, Cherry Pick01; shares compounds with Granule exo inh; LAMP-1 externalization; stimulated with PMA plus thapsigargin; inhibition, % at 10 µM; 1,500 compounds, 11% hits; in the data active = inhibition above about 60%;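 also: 0% = stimulated vehicle wells and 100% = unstimulated wells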
* hit, by the source's call; ? = inconclusive; nt = no result given.

SMILES	XBP1 UPR activ	Mdm2-MdmX inh	UPR CHOP act	Granule exo inh	ABHD5-PLIN5 inh	Granule exo CP1
CC(C)NC(=O)CSc1nnc(-c2ccco2)n1N	-1.8	-16.4	-0.8	0.1	5.4	nt
CCOC(=O)C1(CCOc2ccccc2)CCN(Cc2ccc(F)c(OC)c2)CC1	-6.9	32.0	-1.4	72.1*	2.4	-2.8
O=C(Nc1c(-c2ccccc2)[nH][nH]c1=O)c1ccccc1	nt	nt	nt	15.1	-18.8	nt
CCOC(=O)C1(CCOc2ccccc2)CCN(Cc2cccc(OC)c2O)CC1	-6.6	4.9	-0.3	69.4*	0.7	-8.6
Cc1c(CCOC(=O)c2cc([N+](=O)[O-])cc([N+](=O)[O-])c2)sc[n+]1CC(=O)c1ccccc1	0.3	22.5	0.1	-1.5	6.6	nt
Cc1cc(C(=O)N(C)CC(=O)Nc2ccccc2C(F)(F)F)c(C)o1	-1.0	5.1	-0.2	61.7*	3.4	-14.4
COc1ccc(NC(=O)Nc2c(O)ccc3ccccc23)cc1	-0.8	30.3	-0.2	87.3*	5.7	-3.8
CCN(Cc1ccc(C#CCCO)cc1)CC1CCCN(CCc2cccc(F)c2)C1 (configuration not stated)	-4.6	26.9	1.0	88.2*	-3.5	-10.5
O=c1cc(O)c2sc(Nc3cccc(C(F)(F)F)c3)nc2[nH]1	1.4	21.2	1.3	?	-84.6	nt
CCCOC(=O)c1c(N)sc2c1CCC2	-0.9	6.1	-1.1	9.4	-9.6	nt
Clc1cccc(Cl)c1C1Nc2cccc3cccc(c23)N1	-0.7	13.1	6.6	85.3*	21.1	46.0
COc1ccc(-c2cc(C(F)F)n3ncc(C(=O)N4CCCCC4)c3n2)cc1	5.1	11.1	0.8	1.1	5.2	nt
c1ccc(C2=NOC(c3nnc(-c4ccccc4)o3)C2)cc1 (configuration not stated)	-1.0	13.6	1.2	90.8*	-3.1	-12.9
COc1ccc(-c2csc3ncnc(N4CCN(c5ccccc5OC)CC4)c23)cc1	5.1	20.5	7.1	87.9*	-12.7	-10.1
O=C1c2cccc3cccc(c23)C(=O)N1CCN1CCN(CC(O)COc2ccccc2)CC1 (configuration not stated)	-0.8	-5.7	2.2	0.6	-3.1	nt
c1ccc(Oc2nc(-c3cccnc3)nc3ccccc23)cc1	5.7	19.0	0.6	82.6*	4.4	-3.3
NC(=O)SCC(=O)Nc1ccc(Cl)cc1	3.3	-2.4	-1.5	77.9*	-0.7	-6.3
CC1=C(C(=O)N(C(C)C)C(C)C)CC(CC(=O)NCC2CCCCC2)C(=O)N1Cc1ccc(C(C)(C)C)cc1 (configuration not stated)	nt	nt	nt	64.1*	-3.5	-9.8
COc1ccc(OC)c(NC(=O)c2cccc3c2C(=O)N(C2CCCCC2)C3)c1	8.5	24.3	3.7	78.3*	-0.2	-13.4
CCCCC(=O)Nc1nc(C)c(-c2csc(Nc3ccccc3OC)n2)s1	1.8	26.1	1.9	57.0*	-17.2	-14.3
COc1ccc(NC(=O)c2oc3ccccc3c2NC(=O)C2CC2)c(OC)c1	-0.4	19.8	1.6	-0.7	6.5	nt
Cc1ccc(NC(=O)COc2ccc(/C=N/NC(=O)CSCc3ccccc3)cc2)cc1	1.1	-3.0	3.9	-8.3	0.2	nt
CC1=C(C(=O)N2CCCCCC2)CC(CC(=O)NCc2cccc3ccccc23)C(=O)N1CCC1=CCCCC1 (configuration not stated)	nt	nt	nt	58.1*	15.6	-5.9
COc1ccc(COc2ccc3ccc(=O)oc3c2)cc1	0.7	-92.4	6.1	85.8*	-0.9	-13.5
Nc1nonc1-n1nnc(C(=O)N/N=C/c2ccc(Br)cc2)c1CN1CCOCC1	-1.7	-0.1	3.4	0.5	-0.2	nt
SMILES	XBP1 UPR activ	Mdm2-MdmX inh	UPR CHOP act	Granule exo inh	ABHD5-PLIN5 inh	Granule exo CP1
CCC(=C(c1ccc(OC)cc1)c1ccc(OC)cc1)c1cn(CC(O)CN2CCN(C)CC2)c2ccccc12 (configuration not stated)	nt	nt	nt	88.8*	16.7	83.1*
O=C(CSc1nc(-c2ccccc2)nc2c1Cc1ccccc1O2)Nc1ccc(C(=O)O)cc1	nt	nt	nt	-1.1	0.4	nt
Cc1ccc(F)c(S(=O)(=O)NC(=O)C2(C)CCN2C(=O)COc2ccc(Cl)cc2)c1 (configuration not stated)	nt	nt	nt	6.0	1.4	nt
COc1cc(/C=C2/CCc3ccccc3C2=O)cc(OC)c1OC	6.1	45.4	4.4	-3.4	14.8	nt
O=C(Nc1ccc(Cl)cc1)c1ccncc1	1.7	-17.7	1.6	0.2	1.6	nt
CCC1CSC(Nc2ccc(C(=O)/C=C/c3ccc(OC)c(OC)c3)cc2)=N1 (configuration not stated)	1.7	12.2	2.6	42.7	16.6	nt
CCOC(=O)N1CCN(C(=O)c2ccccc2N(Cc2ccccc2)S(=O)(=O)c2ccccc2)CC1	-4.3	-4.6	-0.3	79.3*	-6.2	-3.3
COc1ccc(NC(=O)Nc2cccc3c2O[C@H](CN(C)S(=O)(=O)c2ccc(OC)cc2)[C@@H](C)CN([C@H](C)CO)C3=O)cc1	-0.8	27.6	2.1	-18.1	1.2	nt
CC(C)(C)[C@@H]1COC(=O)[C@@H](Cc2ccc(F)cc2)C/C=C\C[C@H](CC(=O)N(CCO)Cc2ccccc2)C(=O)N1	-5.1	25.2	6.2	56.9*	3.9	-15.8
O=C(CCN1CCCCC1)c1ccc2c(c1)OCO2	-5.7	-32.1	-0.2	79.9*	-1.8	12.9
Cc1cc2nc(/C=C/c3cccnc3)[nH]c2cc1C	14.5	-13.3	2.8	57.6*	-1.2	-10.6
Cc1ccnc(NC(c2ccccc2)c2ccc3cccnc3c2O)c1 (configuration not stated)	nt	nt	nt	27.4	17.2	nt
COc1ccc(OC)c(/C=N\NC(=O)c2ccc(-c3ccccc3)cc2)c1	-2.1	4.4	1.2	-7.9	2.6	nt
CC(C)(C)OC(=O)NCc1ccc(CNC(=O)c2nc[nH]c2C(=O)NCc2ccc(CNC(=O)OC(C)(C)C)cc2)cc1	-1.5	16.8	6.8	-0.9	-4.4	nt
CC1=C(C(=O)N2CCCCCC2)CC(CC(=O)NCCCCc2ccccc2)C(=O)N1CCC1=CCCCC1 (configuration not stated)	nt	nt	nt	85.6*	7.8	0.2
Cn1c(O)c(N=NC(=O)CNC(=O)c2ccccc2)c2cc(Br)ccc21	1.9	30.6	-0.5	5.7	1.1	nt
CCN1CCN(CCNC(=O)c2ccc(/C=C3/Sc4ccccc4N(Cc4ccccc4C)C3=O)cc2)CC1	nt	nt	nt	66.2*	18.7	28.9
Nc1ccc(C(=O)Nc2cccc(NC(=O)c3ccc(N)cc3)c2)cc1	-5.2	-1.9	0.1	-0.7	-6.0	nt
Cc1nn(Cc2c(F)cccc2Cl)c(C)c1NC(=O)C1CC1	-4.3	-4.8	1.0	-5.5	-0.1	nt
